Measured values collected from several papers.
Lines come from different studies, so protocols differ.

SMILES | method | matrix | time | pH | temperature | setting | solubility
COc1cccc(OC)c1-c1cc(C(=O)N[C@@H](CC(C)C)C(=O)O)nn1-c1ccnc2cc(Cl)ccc12 | – | aqueous buffer | – | pH 7.4 | – | – | > 155 µg/mL
Brc1cccc2c(NCc3ccccc3)nc(NCc3ccccc3)nc12 | – | aqueous buffer | – | pH 6.2 | – | – | 0.13 µg/mL
COc1cccc(OC)c1-c1nc(C(=O)N[C@@H](CC(C)C)C(=O)O)cn1-c1ccnc2cc(Cl)ccc12 | – | aqueous buffer | – | pH 7.4 | – | – | > 52 µg/mL
Cc1ccc(F)cc1Nc1nc(NCc2ccccc2)c2ccccc2n1 | – | aqueous buffer | – | pH 6.2 | – | – | 0.07 µg/mL
CCCCCCN1CCCC1=O | – | PBS | 48 h | pH 7.4 | 25 °C | – | 79000 µM
COc1cc(OC)cc(N(CCNC(C)C)c2ccc3ncc(-c4cnn(C)c4)nc3c2)c1 | – | aqueous buffer | – | pH 9.61 | – | – | 1 µg/mL
CN(CCOc1ccc(CC2SC(=O)NC2=O)cc1)c1ccccn1 (stereo not shown) | – | aqueous buffer | – | pH 7.4 | – | – | ≥ 144 µM
CCCCCCCCO | – | PBS | 48 h | pH 7.4 | 25 °C | – | 6000 µM
Cc1cc(Nc2ccc(S(F)(F)(F)(F)F)cc2)n2nc(C(F)(F)F)nc2n1 | nephelometry | aqueous buffer | – | pH 6.5 | – | – | 30 to 60 µM
NCCCCNc1nc2cc(Cl)ccc2n1Cc1ccccc1 | shake flask | aqueous buffer | 20 h | pH 6.5 | 25 °C | – | ≥ 200 µM
OCCOc1cccc2c(NCc3ccccc3)nc(N3CCOc4ccccc43)nc12 | – | aqueous buffer | – | pH 5 | – | – | 21.5 µg/mL
CC(C)CC(=O)N1CCC[C@H](COc2cccc3c2C(N)=NS(=O)(=O)N3)C1 | – | ethanol | – | – | – | – | 1230 µM
NC1CCN(c2nccc3[nH]c(-c4ccc(F)c(F)c4)nc23)CC1 | shake flask | aqueous buffer | – | pH 6.5 | – | – | > 200 µM
COc1cc(C(=O)O)cc(OC)c1O | – | water | 72 h | – | 25 °C | – | 7400 µM
COc1cccc2c(NCc3ccccc3)nc(-n3c(=O)oc4ccccc43)nc12 | – | aqueous buffer | – | pH 7.4 | – | – | < 0.01 µg/mL
CN1CCN([C@H]2CC[C@H](Nc3nccc4[nH]c(-c5cc(F)cc(F)c5)nc34)CC2)CC1 | shake flask | aqueous buffer | – | pH 6.5 | – | – | > 200 µM
COc1cccc2c(-c3ccccc3)cc(-c3ccc(-c4ccc(C(=O)O)cc4)[nH]3)nc12 | – | PBS | – | pH 7.4 | – | – | 0.26 µM
NCCCNc1nc2cc(Br)ccc2n1Cc1ccccc1 | shake flask | aqueous buffer | 20 h | pH 6.5 | 25 °C | – | 100 µM
O=C(Nc1cc(F)ccc1C(=O)O)c1ccc(-c2ccccc2)cc1 | shake flask | aqueous buffer | 24 h | pH 6.5 | 25 °C | – | 5 µM
FC(F)(F)c1ccc2c(c1)nc(N1CCNCC1)n2Cc1ccccc1 | shake flask | aqueous buffer | 20 h | pH 6.5 | 25 °C | – | 200 µM
CCCCCCCCCCCCCC(=O)Nc1ccc(CP(=O)(O)O)cc1 | – | water | – | – | – | – | 1000 µg/mL
O=C(NCCN1CCCC1)c1cc(-c2ccc(CN3CCOCC3)cc2)nc2ccc(F)cc12 | – | simulated gastric fluid | 4 h | pH 2 | 37 °C | acidic | > 6490 µM
c1ccc(CNc2nc(N3CCOc4ccccc43)nc3ccccc23)cc1 | – | aqueous buffer | – | pH 5 | – | – | 25.2 µg/mL
Cc1cc(Nc2cccc(Cl)c2)n2nc(C(C)(F)F)nc2n1 | nephelometry | aqueous buffer | – | pH 6.5 | – | – | 77 to 150 µM
CCOc1ccc2cc(-c3nn(C4CCCCCC4)c(N)c3C(N)=O)ccc2n1 | – | PBS | – | pH 6.5 | 25 °C | – | 46.5 µM
CCC(F)(F)c1nc2nc(C)cc(Nc3ccc(S(F)(F)(F)(F)F)cc3)n2n1 | nephelometry | aqueous buffer | – | pH 6.5 | – | – | 15 to 30 µM
COc1cc(Cl)c(C(=O)N[C@@H](CN[C@H]2CC[C@@H](N)CC2)Cc2ccc(C#N)cc2)cc1-c1ccc(CN[C@H](C)c2ccc(C)cc2)o1 | – | aqueous buffer | – | pH 6.5 | – | – | > 3070 µg/mL
C[C@]12CCCN1CC1=NNC(=O)c3cc(F)cc4[nH]c2c1c34 | – | ethanol | – | – | – | – | 49000 µg/mL

SMILES | method | matrix | time | pH | temperature | setting | solubility
CCOc1ccc2cc(-c3nn(C(C)(C)C)c(N)c3C(N)=O)cnc2c1 | – | PBS | – | pH 6.5 | 25 °C | – | 26 µM
COCCOCCOCc1n(Cc2ccc3ccccc3n2)c2ccccc2[n+]1Cc1ccc2ccccc2n1.[Cl-] | – | water | – | – | – | – | > 40000 µg/mL
COC(=O)c1ccc2c(c1)nc(C1CCNCC1)n2Cc1ccccc1 | shake flask | aqueous buffer | 20 h | pH 6.5 | 25 °C | – | 200 µM
Cc1c(N(C)C)c(=O)n(-c2ccccc2)n1C | – | PBS | – | pH 7.4 | – | – | 46300 µg/mL
CC(C)C[C@H](NC(=O)[C@H](Cc1ccccc1)NC(=O)c1cnccn1)B(O)O | nephelometry | aqueous buffer | – | pH 6.8 | – | – | 50 µM
COc1ccc(C2CC(=O)c3c(O)cc(O)cc3O2)cc1O (stereo not shown) | shake flask | water | 24 h | – | 25 °C | – | 15.7 µg/mL
Cc1ccc(Nc2nc(NCc3ccccc3)c3ccccc3n2)cc1F | – | aqueous buffer | – | pH 6.2 | – | – | 0.04 µg/mL
Cc1ccc(-n2sc(=O)n(Cc3ccc(F)cc3)c2=O)cc1 | – | aqueous buffer | – | – | – | – | ~200 µM
O=C(Nc1c2c(cc3c1CCC3)CCC2)NS(=O)(=O)/C=C/c1nccs1 | – | simulated gastric fluid | 24 h | – | 37 °C | acidic | < 5 µg/mL
CCCn1nc(C(=O)N2CCCCC2)c2c1CCC(NCCN1CCCCC1)C2 (stereo not shown) | – | PBS | 16 h | pH 7.4 | – | – | 1740 µM
CC(C)C[C@H](NC(=O)[C@H](CCc1ccccc1)NC(=O)CN1CCOCC1)C(=O)N[C@@H](Cc1ccccc1)C(=O)N[C@@H](CC(C)C)C(=O)[C@@]1(C)CO1 | – | PBS | 24 h | pH 7.4 | – | – | 1.12 µg/mL
CCC(C)n1ncn(-c2ccc(N3CCN(c4ccc(OCC5COC(Cn6cncn6)(c6ccc(Cl)cc6Cl)O5)cc4)CC3)cc2)c1=O (stereo not shown) | – | aqueous buffer | – | pH 6 | – | – | 2.5 µg/mL
CCOC(=O)C1=C(C)NC(C)=C(C(=O)OC)C1c1cccc(Cl)c1Cl (stereo not shown) | – | FaSSIF | 24 h | pH 7.4 | 37 °C | – | 40 µg/mL
CCC(F)(F)c1nc2nc(C)cc(Nc3ccc(C(F)(F)F)cc3)n2n1 | nephelometry | aqueous buffer | – | pH 6.5 | – | – | 17 to 34 µM
Cc1cccc(C(=O)Nc2cccc(NC(=O)c3ccccc3)c2)c1 | – | PBS | – | pH 7.4 | – | – | 0.82 µM
CC(C)(C)n1nc(-c2ccc3nc(OC4CCC4)ccc3c2)c(C(N)=O)c1N | – | PBS | – | pH 6.5 | 25 °C | – | 80.6 µM
CC[C@H](C)[C@H](NC(=O)[C@H](CCCNC(=N)N)NC(=O)[C@H](CCC(=O)O)NC(C)=O)C(=O)N[C@H]1CSSC[C@@H](C(=O)N[C@H](C(N)=O)[C@@H](C)O)NC(=O)[C@H](CCCNC(=N)N)NC(=O)[C@H](Cc2c[nH]cn2)NC(=O)[C@H](C)NC(=O)CNC(=O)[C@H](Cc2c[nH]c3ccccc23)NC(=O)[C@H](CC(=O)O)NC(=O)[C@H](CCC(N)=O)NC(=O)[C@H](Cc2c[nH]c3ccccc23)NC(=O)[C@H](C(C)C)NC1=O | – | PBS | – | pH 7.4 | – | – | 4290 µg/mL
Cc1cc(Nc2ccc(C(F)(F)F)cc2)n2nc(C(C)(F)F)nc2n1 | nephelometry | aqueous buffer | – | pH 6.5 | – | – | 70 to 140 µM
Cc1ccc(S(=O)(=O)NCc2ccc(C(=O)NCCN(Cc3ccccc3)C(C)C)cc2)cc1 | – | aqueous buffer | – | pH 7.4 | – | – | 0.79 µg/mL
Brc1cccc(Nc2nc(NCc3ccccc3)c3ccccc3n2)c1 | – | aqueous buffer | – | pH 5 | – | – | 0.03 µg/mL
CCOC(=O)c1ccc(O)cc1 | – | PBS | – | pH 7.4 | – | – | 1210 µg/mL
CCOc1ccc2cc(-c3nn(CC4CC4)c(N)c3C(N)=O)cnc2c1 | – | PBS | – | pH 6.5 | 25 °C | – | 26.5 µM
COCc1nn(Cc2ccc(Cn3ccccc3=O)cc2)cc1C(=O)NCc1c(F)ccc(OC)c1F | – | FaSSIF | 4 h | pH 6.5 | – | – | 9 µg/mL
CN1CCN(C(=O)C2CCN(c3nccc4[nH]c(-c5ccc(F)c(F)c5)nc34)CC2)CC1 | shake flask | aqueous buffer | – | pH 6.5 | – | – | > 200 µM
CNC(=O)c1ccc(N(Cc2ccc(C3CCCCC3)cn2)C(=O)[C@H]2CCN2S(=O)(=O)c2c(F)c(F)c(F)c(F)c2F)cc1O | – | simulated intestinal fluid | – | – | – | – | 131 µg/mL
N=C(N)NCc1ccc(NC(=O)C23CC(C(=O)Nc4ccc(C5=CCN(C(=N)N)CC5)cc4)(C2)C3)cc1 | shake flask | aqueous buffer | – | pH 7.4 | – | – | 770 µg/mL
Brc1ccccc1CNc1nc(NCc2ccccc2)c2ccccc2n1 | – | aqueous buffer | – | pH 5 | – | – | 0.21 µg/mL
